Experimental data of several laboratories.
Compare with care: the assays were run in different laboratories.
PRMT3: Protein arginine N-methyltransferase 3 (PRMT3, Homo sapiens, UniProt O60678)
LDHA: L-lactate dehydrogenase A chain (LDHA, Homo sapiens, UniProt P00338)
MAOA: Amine oxidase [flavin-containing] A (MAOA, Homo sapiens, UniProt P21397)
TDP1: Tyrosyl-DNA phosphodiesterase 1 (TDP1, Homo sapiens, UniProt Q9NUW8)

| Structure (SMILES) | target | test | system | setting | IC50 |
| --- | --- | --- | --- | --- | --- |
| C[C@@H]1C[C@H]2O[C@@H]2/C=C\C=C\C(=O)Cc2c(Cl)c(O)cc(O)c2C(=O)O1 | Mitogen-activated protein kinase kinase kinase 7 (MAP3K7, Homo sapiens, UniProt O43318) | enzyme activity, inhibitor, ATP luminescence | – | – | > 10 µM |
| COc1cc(C[C@H]2C(=O)OC[C@@H]2Cc2ccc(OC)c(OC)c2)ccc1O | High affinity 3',5'-cyclic-AMP phosphodiesterase 7A (PDE7A, Homo sapiens, UniProt Q13946) | enzyme activity, inhibitor | – | – | > 20 µM |
| C(/C=C/c1sc2c3ccccc3ccc2[n+]1CCCc1ccccc1)=C1/Sc2c(ccc3ccccc23)N1CCCc1ccccc1 | PRMT3 | enzyme activity, inhibitor, radiometric | – | – | 2.1 µM |
| O=C(/C=C/c1ccc(O)c(O)c1)O[C@@H]1C[C@](O)(C(=O)O)C[C@@H](O)[C@H]1O | LDHA | enzyme activity, inhibitor | – | pH 7.4 | > 500 µM |
| COc1cc(/C=C/C(=O)N2CCC(Cc3ccccc3)CC2)ccc1OC1CCCCC1 | MAOA | enzyme activity, inhibitor, fluorescence | – | – | 63.9 µM |
| Cc1cnc(-c2ccc(-c3ccc(NC(=O)Nc4c(F)cc(F)cc4F)cc3F)c3c2C(=O)NC3)[nH]1 | High affinity nerve growth factor receptor (NTRK1, Homo sapiens, UniProt P04629) | enzyme activity, inhibitor | – | – | 0.0148 µM |
| C[C@H](NC(=O)[C@@H](c1cccnc1)N(C(=O)CCl)c1ccc(-n2cccc2)cc1)c1ccccc1 | Replicase polyprotein 1ab, main protease (rep, Severe acute respiratory syndrome coronavirus 2, UniProt P0DTD1) | enzyme activity, inhibitor, FRET | – | – | 0.05 µM |
| O=C(O)c1ccc(Nc2c(-c3ccc(S(=O)(=O)O)cc3)nc3ccccn23)cc1 | TDP1 | enzyme activity, inhibitor | – | – | > 100 µM |
| CN(C)CCCN1c2ccccc2CCc2ccc(Cl)cc21 | Glutathione reductase, mitochondrial (GSR, Homo sapiens, UniProt P00390) | enzyme activity, inhibitor, absorbance | – | – | > 100 µM |
| CC(C)(C)OC(=O)N1CCN(C(=O)C(=O)CC(=O)c2cccc(N(Cc3ccccc3)Cc3ccccc3)c2)CC1 | Tyrosine-protein phosphatase non-receptor type 1 (PTPN1, Homo sapiens, UniProt P18031) | enzyme activity, inhibitor, absorbance | – | pH 7 | 9.2 µM |
| Nc1ncnc2c1ncn2[C@@H]1O[C@H](CSCCNC(=O)NCCc2ccccc2)[C@@H](O)[C@H]1O | PRMT3 | enzyme activity, inhibitor, fluorescence | – | – | > 100 µM |
| O=C1C[C@@H](c2cc(O)cc(O)c2)Oc2cc(O)ccc21 | MAOA | enzyme activity, inhibitor | – | – | 13.6 µM |
| Nc1ncnc2c1ncn2[C@@H]1O[C@H](CSCCNC(=O)NCc2ccccc2)[C@@H](O)[C@H]1O | PRMT3 | enzyme activity, inhibitor, fluorescence | – | – | 0.52 µM |
| NS(=O)(=O)c1cccc(Cc2c(-c3ccc(F)c(F)c3)[nH]n(-c3nc(C(=O)O)cs3)c2=O)c1 | LDHA | enzyme activity, inhibitor | – | – | > 50 µM |
| COc1cc2c(OC)nc3c4cc5c(cc4cc(OCCCN(C)C)c3c2cc1OC)OCO5 | TDP1 | enzyme activity, inhibitor, fluorescence | – | – | 1.7 µM |
| CCS(=O)(=O)N1CC(CC#N)(n2cc(-c3ncnc4[nH]ccc34)cn2)C1 | Broad substrate specificity ATP-binding cassette transporter ABCG2 (ABCG2, Homo sapiens, UniProt Q9UNQ0) | transporter uptake, inhibitor, radiometric | Sf9 | 0.75 min, cell membranes | 50.3 µM |
| CC(C)(C)n1nc(-c2ccc3nc(OC4CC4)ccc3c2)c(C(N)=O)c1N | Receptor-interacting serine/threonine-protein kinase 2 (RIPK2, Homo sapiens, UniProt O43353) | cell-free assay | – | – | 0.2 µM |
| CCOc1ccc2c(-c3cc(C)nc(Nc4cc(OC)cc(C(F)(F)F)c4)n3)cnn2n1 | Homeodomain-interacting protein kinase 3 (HIPK3, Homo sapiens, UniProt Q9H422) | enzyme activity, inhibitor | – | – | > 10 µM |
| COc1cc2c(OC)nc3c4cc5c(cc4cc(OCCCN4CCC(O)CC4)c3c2cc1OC)OCO5 | TDP1 | enzyme activity, inhibitor | – | – | 5.5 to 13 µM |
